# Most compounds without a hit are left out; they make up all but 3.1% or so of the library.
# V-ATPase pHluor: regulators of yeast V-ATPase proton transport; 0.37% of 350,000 active; AID 504577; S. cerevisiae, pHLuorin cytosolic pH fluorescence; response, % at 10 µM; in the data active = response mostly above about 7.3%, no sharp cut-off; inactive = mostly below about 5.4%; also: actives read high
# MPTP block: blocks calcium-induced mitochondrial swelling; isolated mouse mitochondria, Ca2+ swelling absorbance, 30 min; inhibition, % at 10 µM; 1.4% of 360,000 active;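 active = inhibition of 50% or more, scaled per plate between neutral and stimulator controls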;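 also: 0% = DMSO wells given calcium and 100% = 1 mM EGTA wells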
# ADAM17 inh: inhibits human ADAM17 | inhibition, % at 6.95 µM | 0.83% of 370,000 active | AID 720648 | recombinant ADAM17, EDANS/DABCYL FRET peptide cleavage;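 active = inhibition above the mean of compounds lying between control limits plus 3 SD, set per campaign, cut at about 8.5% in these data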;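 also: 0% = DMSO-only wells as the low control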
# Hep lipid drop: modulators of hepatic lipid droplet formation; AML12 mouse hepatocytes, oleate lipid droplets, BODIPY imaging; inhibition, % at 6.5 µM; 0.4% of 240,000 active; AID 1656;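 active = lipid droplet intensity inhibited by at least 50%, with more than 500 cells counted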
#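 Assay system: AML12 hepatocytes (mouse) / Also added: 100 µM oleic acid challenge / Times: overnight treatment with compound plus oleate / Detection: high-content imaging of BODIPY-stained droplets and DAPI nuclei / Evaluation: % inhibition of lipid droplet signal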
# aDG glyco up: alpha-DG glycosylation activation; Pro5-aDG cells, alpha-DG glycosylation AlphaScreen (IIH6); 0% Pro5, 100% B10-LARGE cell signal; activation, % at 10 µM; 0.22% of 360,000 active; AID 624168;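 active = activation of at least 8% versus controls, or a plate z-score of at least 8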;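 also: Pro5 are CHO cells carrying HIG-tagged alpha-DG that lacks glycosylation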
# ADAM10 inh: inhibits human ADAM10. AID 720582. inhibition, % at 7 µM. recombinant ADAM10, EDANS/DABCYL FRET peptide cleavage, 3 h. 0.62% of 370,000 active. O14672;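 active = inhibition above a per-campaign cutoff equal to the mean of compounds falling between control-based bounds plus 3 SD, cut at about 20% in these data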;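 also: 0% = DMSO wells while the 100% control is not disclosed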
# Target sequence (O14672 214-748 limits assumed): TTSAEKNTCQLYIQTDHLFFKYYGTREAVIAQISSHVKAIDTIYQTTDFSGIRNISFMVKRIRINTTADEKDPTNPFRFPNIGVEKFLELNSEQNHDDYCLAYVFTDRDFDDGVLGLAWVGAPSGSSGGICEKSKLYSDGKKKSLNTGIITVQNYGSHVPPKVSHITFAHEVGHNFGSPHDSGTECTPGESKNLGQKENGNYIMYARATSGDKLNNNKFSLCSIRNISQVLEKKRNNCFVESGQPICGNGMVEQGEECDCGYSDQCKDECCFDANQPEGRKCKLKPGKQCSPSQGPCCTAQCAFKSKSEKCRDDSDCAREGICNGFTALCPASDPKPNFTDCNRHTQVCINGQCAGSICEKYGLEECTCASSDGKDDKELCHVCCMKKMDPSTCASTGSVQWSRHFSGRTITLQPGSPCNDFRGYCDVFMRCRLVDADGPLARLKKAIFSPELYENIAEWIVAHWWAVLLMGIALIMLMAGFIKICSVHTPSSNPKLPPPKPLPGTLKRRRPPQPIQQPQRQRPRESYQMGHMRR
# ADAM10 confirm: confirmation of inhibitors of human ADAM10; shares compounds with ADAM10 inh; ADAM10 QFRET peptide cleavage, EDANS fluorescence; 1% of 2,100 active; inhibition, % at 6.95 µM;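 active = inhibition above about 20% chosen separately for each screening run, limit read from the data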;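 also: 0% = DMSO wells and 100% = marimastat wells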
# ADAM17 ctr: inhibits human ADAM17 in ADAM10 exosite counter-screen | shares compounds with ADAM10 inh | ADAM17 QFRET peptide cleavage, EDANS fluorescence | inhibition, % at 6.95 µM | 0.5% of 2,100 active | AID 743214;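 active = mean triplicate inhibition above the solvent-only control wells' mean plus 3 SD, cut at about 12% in these data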;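 also: 0% = DMSO wells and 100% = marimastat wells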
# ADAM10 counter: ADAM10 inhibition, counter-screen for ADAM17 exosite hits; inhibition, % at 6.95 µM; recombinant ADAM10, EDANS/DABCYL FRET peptide cleavage, 3 h; AID 743256; shares compounds with ADAM17 inh; 47% of 2,900 active;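 active = mean inhibition over the triplicate runs exceeds the activity threshold set in the earlier primary screen, cut at about 20% in these data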;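 also: 0% = DMSO wells and 100% = marimastat wells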
# ADAM17 confirm: confirmation of inhibitors of human ADAM17. recombinant ADAM17, EDANS/DABCYL QFRET peptide cleavage. 65% of 2,900 active. inhibition, % at 6.95 µM. AID 743257. shares compounds with ADAM17 inh;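 active = mean inhibition across replicates above the hit cutoff set in the primary screen, cut at about 8.5% in these data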;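 also: 0% = DMSO wells and 100% = marimastat wells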
# Starred values were filed as active, the others as inactive; x = no result shown; ! = not active in a repeat.
SMILES,V-ATPase pHluor,MPTP block,ADAM17 inh,Hep lipid drop,aDG glyco up,ADAM10 inh,ADAM10 confirm,ADAM17 ctr,ADAM10 counter,ADAM17 confirm
Cc1ccc(S(=O)(=O)NCC(=O)N2CCN(c3ccccn3)CC2)cc1C,x,x,-3.4,x,x,-15.9,x,x,x,x
N=c1c2c(-c3ccccc3)c(-c3ccccc3)n(CCc3ccccc3)c2ncn1CCO,x,x,-6.1,x,x,-8.1,x,x,x,x
CCCCCCCCNC(=O)C1CSCCS(=O)(=O)N1Cc1ccc(F)cc1 (stereo unspecified),x,x,1.2,x,x,-0.6,x,x,x,x
COc1ccc(C)cc1NC(=O)C(Sc1nnc(-c2ccncc2)n1-c1ccc(Cl)cc1)c1ccccc1 (stereo unspecified),0.1,3.8,11.3*,2.7,0.0,24.9*,3.2,2.1,30.5*,21.7*
COc1cc(NC(=O)c2cnc(N)s2)cc(C(=O)Nc2cccc(C(F)(F)F)c2)c1,0.6,0.5,9.8*!,3.7,0.0,19.9*!,6.4,2.0,22.2*,14.0*
Cc1noc(C)c1COc1ccc(C(=O)OCc2nnc(-c3ccc(Cl)cc3)o2)cc1,3.5,0.0,12.3*,x,0.0,21.7*,2.3,1.5,21.0*,13.7*
Cc1nc(-c2ccc(F)cc2)c(CC(=O)N(C)CC(=O)Nc2ccc(Cl)c(C(F)(F)F)c2)s1,2.5,5.1,18.9*,x,0.1,31.6*,1.4,0.9,25.5*,14.5*
CCOc1cc(-c2nc(-c3ccccc3)c(-c3cc([N+](=O)[O-])ccc3C)[nH]2)ccc1O,-4.5,15.7,11.5*,8.9,0.8,30.9*,7.0,3.1,21.1*,11.9*
Cc1ccc(C)c(OCC(=O)N(C)CC(=O)Nc2ccc(Cl)c(C(F)(F)F)c2)c1,4.1,2.9,8.8*,x,0.6,22.9*,3.9,0.5,31.1*,17.3*
CCOc1ccc(N=C2SCC(=O)N2CC)cc1,5.2,1.8,-2.6,-9.0,-0.1,-13.0,x,x,x,x
CN1C(=O)c2cc(NC(=O)Nc3ccccc3)ccc2OC[C@H]2O[C@@H](CC(=O)N[C@H]3CCN(Cc4ccccc4)C3)CC[C@@H]21,x,x,-1.3,x,x,5.9,x,x,x,x
O=C(CNC(=O)c1[nH]cnc1C(=O)NC(c1ccccc1)c1ccccc1)OCc1ccccc1,0.5,0.1,11.0*,-2.8,0.1,21.1*,8.7,3.3,28.9*,13.1*
CCOC(=O)[C@]12CCCC=C1N(Cc1ccc(OC)cc1)C(=O)[C@@H]2CC(=O)N1CCC(c2ccccc2)CC1,x,x,5.6,x,x,12.9,x,x,x,x
CCCc1ccc(-c2cc(NC(=O)CSc3n[nH]c(N)n3)n(-c3ccccc3)n2)cc1,1.8,1.7,9.8*,5.9,-0.2,28.9*,3.5,1.6,29.2*,11.8*
CCOc1cc(CNCCSc2nnnn2C)cc(Br)c1OCc1ccccc1,-3.5,16.9,3.3,-40.3,0.7,0.3,x,x,x,x
COc1ccc(N/N=C(/C(N)=O)C2=NC(C)(C)Cc3ccccc32)cc1,3.3,1.1,13.8*,1.6,-0.5,28.2*,2.7,0.3,8.6,4.7
O=C(CN(c1cccc(Br)c1)S(=O)(=O)c1ccccc1)N/N=C/c1cc([N+](=O)[O-])ccc1O,-0.7,26.4,16.2*,x,-0.3,26.8*,2.7,1.2,28.1*,16.7*

# Screens: PubChem, several laboratories
